Source: ChEMBL document CHEMBL4513216, “Probing the Open Global Health Chemical Diversity Library for Multistage-Active Starting Points for Next-Generation Antimalarials” (ACS Infect Dis, 2020)

Experiment: Toxicity liver stage against HepG2, at 10uM
Type: cell-based
Design: test concentration 10 uM, cell line HepG2-A16-CD81EGFP
Conditions: human, HepG2-A16-CD81EGFP cells; read-out: INHIBITION
How it was run: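 Uninfected HepG2-A16-CD81EGFP cells, 3 × 10^3 per well, 1536-well, plated on prespotted compound at 10 μM final, parasite-free screening media added to match infected plates; puromycin 10 μM positive, DMSO 0.5% negative; run in parallel with 48 h PbLuc assay at 37 °C, 5% CO2; viability by CellTiter-Glo luminescence, normalized to controls.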
Compound `CC(=O)N1CCc2c(nc(N(C)C)nc2NCCc2cccs2)C1` has a cytotoxicity at 10 µM of -54%.
`CC(C)(C)c1ccc(S(=O)(=O)CCNC(=O)c2cnccn2)cc1` gave a cytotoxicity at 10 µM of 4.92%.
For `CC(C)OCCN1CCC(Nc2ncccn2)CC1`, the cytotoxicity at 10 µM was -1%.
`CC(C)c1ccc(OCCC(=O)N2CCC(C(=O)N(C)C)CC2)cc1` showed a cytotoxicity at 10 µM of -17.5%.
For `CC(C)CNC(=O)CNC(=O)Nc1cccc(Cl)c1-n1cccn1`, the cytotoxicity at 10 µM was -2.45%.
In the case of `COc1cc(Cl)c(NC(=O)c2cc3c([nH]c2=O)CCCC3=O)cc1OC`, the cytotoxicity at 10 µM is reported as -5.21%.
`N#Cc1ccc(CNC(=O)NC2CCN(CC(F)(F)F)C2)cc1` (stereo unspecified) gave a cytotoxicity at 10 µM of 7.06%.
Work on `CN(Cc1ccc2nonc2c1)C(=O)CCc1cc2n(n1)CCCNC2` yielded a cytotoxicity at 10 µM of -9.46%.
For `CC(=O)N1CCC(Cc2cccc(-c3c(C)noc3C)n2)C1` (stereo unspecified), the cytotoxicity at 10 µM was 0.664%.
`Cc1ncc(C(=O)NCCNc2ccncc2)s1` gave a cytotoxicity at 10 µM of 1.72%.
`CCc1cnc(CN2CCCC2c2noc(C3CC3)n2)o1` (stereo unspecified) showed a cytotoxicity at 10 µM of -4.84%.
With `COc1cc(N2C[C@@H]3COC[C@]3(COc3ccccn3)C2)ncn1` the cytotoxicity at 10 µM was 1.35%.
With `CCc1nc(CN(C)C2CCN(CCc3ccncc3)C2)no1` (stereo unspecified) the cytotoxicity at 10 µM was -20.2%.
`COc1ccc2oc(C(C)NC(=O)NCc3noc(C)n3)c(C)c2c1` (stereo unspecified) gave a cytotoxicity at 10 µM of 5.08%.
Work on `Cc1cn2c(n1)CCC(NC(=O)c1cnc(C)nc1C(C)C)C2` (stereo unspecified) yielded a cytotoxicity at 10 µM of -0.144%.
Compound `CN(C)S(=O)(=O)N1CCC(Cn2cccn2)CC1` has a cytotoxicity at 10 µM of -10.9%.
Work on `CNC(=O)[C@H]1C[C@@H]2CN(C(=O)c3ccoc3)C[C@@H]2N1S(C)(=O)=O` yielded a cytotoxicity at 10 µM of -3.88%.
`CCc1nsc(N2CCN(Cc3ccno3)CC2)n1` gave a cytotoxicity at 10 µM of -8.95%.
`CC(C)(C)Cc1noc2ncc(C(=O)N3CCC3)cc12` showed a cytotoxicity at 10 µM of 7.28%.
In the case of `Cc1nc(-c2nnc[nH]2)sc1C(=O)N1CCCC(C(F)(F)F)C1` (stereo unspecified), the cytotoxicity at 10 µM is reported as 7.59%.
For `COc1ccc2cc(CN(C)CCc3cn[nH]c3)c(=O)[nH]c2c1`, the cytotoxicity at 10 µM was 0.363%.
For `CC(C)(C)c1nc(CN2CCN(C(=O)c3cnccn3)CC2)cs1`, the cytotoxicity at 10 µM was -5.92%.
`c1cc(-c2c[nH]c([C@@H]3COCCN3Cc3ncc[nH]3)n2)ccn1` showed a cytotoxicity at 10 µM of 4.99%.
Compound `CN1CCN(C2CCN(CCOc3cccc(Cl)c3)CC2)C1=O` has a cytotoxicity at 10 µM of -2.83%.
Compound `CC(CCc1ccco1)NC(=O)Nc1cc(C(F)(F)F)c[nH]c1=O` (stereo unspecified) has a cytotoxicity at 10 µM of -6.9%.
With `O=C(O)C1(n2ccnc2)CCN(Cc2cc3ccccc3o2)CC1` the cytotoxicity at 10 µM was -6.34%.
`c1cc(-c2ccn(CCN3CCCC3)n2)cc(-c2nccs2)c1` showed a cytotoxicity at 10 µM of -8.96%.
Work on `Cc1csc(C2(NC(=O)CCc3ccncc3)CCCC2)n1` yielded a cytotoxicity at 10 µM of -12.1%.
In the case of `COc1cc(S(=O)(=O)N2CCc3ccccc32)cc(C(=O)O)c1OC`, the cytotoxicity at 10 µM is reported as -7.54%.
Compound `O=C(NCc1cccc(F)c1)N1CCC2(CC(=O)N(c3ccsc3)C2)C1` (stereo unspecified) has a cytotoxicity at 10 µM of -10%.
`CCc1[nH]nc(NC(=O)c2cc[nH]n2)c1C` showed a cytotoxicity at 10 µM of -3.98%.
In the case of `COCc1cc(C[C@@H]2CC[C@H](O)[C@@H](CN(CC(C)C)CC(C)C)O2)no1`, the cytotoxicity at 10 µM is reported as 0.169%.
With `Cc1nc2n(n1)CC(NCc1nc(-c3ccccn3)no1)CC2` (stereo unspecified) the cytotoxicity at 10 µM was -12.4%.
With `CSCCC(NC(=O)c1ccc2ccccc2n1)C(=O)O` (stereo unspecified) the cytotoxicity at 10 µM was -3.09%.
With `CC(C)CS(=O)(=O)NC(=O)c1ccc2c(c1)ncn2C` the cytotoxicity at 10 µM was -9.94%.
Work on `Cc1cc2cc(C(=O)N[C@@H]3CC[C@@H](N4CCCC4)[C@@H]3O)ccc2o1` yielded a cytotoxicity at 10 µM of -4.72%.
Work on `Cn1ccnc1CN1CCCN(C(=O)COCC2CC2)CC1` yielded a cytotoxicity at 10 µM of -11.8%.
For `CC(C)c1ccc(S(=O)(=O)N2CCCC3(CCCN3S(C)(=O)=O)C2)cc1` (stereo unspecified), the cytotoxicity at 10 µM was -0.96%.
With `CNC(=O)CN([C@H]1C[C@H]2CCOC[C@H]2C1)S(=O)(=O)c1ccccc1` the cytotoxicity at 10 µM was -1.63%.
Work on `Cc1nc(-c2noc3ccc(C(=O)NCCN(C)C)cc23)co1` yielded a cytotoxicity at 10 µM of 2.25%.
`Cc1ccc(-c2cc(CN(CC(N)=O)CC(C)C)on2)cc1` showed a cytotoxicity at 10 µM of 10.1%.
`O=C(NCC1CC1)Nc1cnc2cc(Cl)ccc2c1O` showed a cytotoxicity at 10 µM of -0.0788%.
In the case of `CC(C)Nc1nc(N2CCCC2)nc2c1CN(S(C)(=O)=O)CC2`, the cytotoxicity at 10 µM is reported as 2.69%.
With `Cc1ncsc1C(=O)NC1CCN(CC(=O)NCc2ccccc2)CC1` the cytotoxicity at 10 µM was -4.62%.
For `CCn1c(C2CCNCC2)nn(Cc2ccc(C(=O)NC)o2)c1=O`, the cytotoxicity at 10 µM was 6.8%.
`CN(C)C(=O)COc1ccccc1CN1CCCC2(C1)CN(C)C(=O)O2` (stereo unspecified) showed a cytotoxicity at 10 µM of 0.224%.
`COCCNC(=O)Cn1nc(C(C)C)c2cnn(C(C)(C)C)c2c1=O` showed a cytotoxicity at 10 µM of -21.9%.
`Cc1nc(C2CCCN(C(=O)c3cc(Cl)c[nH]3)C2)no1` (stereo unspecified) gave a cytotoxicity at 10 µM of -8.29%.
For `O=C(c1cn(Cc2ccccc2)c2ncccc12)N1CCCCC1`, the cytotoxicity at 10 µM was 1.2%.
`CC(C(=O)N1CCN(C)CC1)n1cc(Br)cn1` (stereo unspecified) showed a cytotoxicity at 10 µM of 3.6%.
Work on `NC(=O)C1CN(C(=O)C2(c3ccc(F)cc3F)CCCC2)CCO1` (stereo unspecified) yielded a cytotoxicity at 10 µM of -5.92%.
Compound `CCn1nc(C)c2nc(C(C)C)nc(NCC(C)C)c21` has a cytotoxicity at 10 µM of 15.5%.
`Clc1snnc1CN1CCOC(CNc2cccnn2)C1` (stereo unspecified) showed a cytotoxicity at 10 µM of -11%.
`CCn1ncc2c1CCCC2NCc1cc(Cl)c(OC)c(OC)c1` (stereo unspecified) showed a cytotoxicity at 10 µM of 24.4%.
For `CCN1CCN(C2CCN(Cc3nc(CCOC)no3)CC2)C1=O`, the cytotoxicity at 10 µM was -9.44%.
Work on `Cc1ccc(-n2cc(S(=O)(=O)Nc3cccc(C(=O)O)c3C)cn2)cc1` yielded a cytotoxicity at 10 µM of -1.74%.
